Each structure is given as a SMILES string.

This assay concerns the target CHO-CHOP luciferase reporter, UPR activation, luminescence. The experiment in a line: activators of CHOP-driven apoptotic UPR arm, SAR follow-up, CHO-CHOP cells, luciferase luminescence, set 3 (AID 602434). In a few lines: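 Test system: CHO-CHOP luciferase reporter cells. Times: cells plated 16-18 h before dosing, 6 h compound exposure at 37 °C. Signal: luminescence with Steady-Glo luciferase reagent.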
Consider `O=C(Nc1ccc(S(=O)(=O)N2CCC(F)CC2)cc1)c1ccc([N+](=O)[O-])o1`, for which the EC50 is 435 nM.

Take `CC1(C)CCN(S(=O)(=O)c2ccc(NC(=O)c3ccc([N+](=O)[O-])o3)cc2)CC1`: the EC50 is 765 nM.

As for `CC1CCN(S(=O)(=O)c2ccc(NC(=O)c3ccc([N+](=O)[O-])o3)cc2)CC1`, the 50% effective concentration (EC50) was 761 nM.

As for `CC(C)(C)C1CCN(S(=O)(=O)c2ccc(NC(=O)c3ccc([N+](=O)[O-])o3)cc2)CC1`, the EC50 was 652 nM.

For `O=C(Nc1ccc(S(=O)(=O)N2CCCCC2)cc1)c1ccc([N+](=O)[O-])o1`, the EC50 was 741 nM.

Take `O=C(Nc1ccc(S(=O)(=O)N2CCC(Cl)CC2)cc1)c1ccc([N+](=O)[O-])o1`: the EC50 is 785 nM.

(Values after PubChem BioAssay AID602434 (Sanford-Burnham Center for Chemical Genomics, 2012).)
